Assay outcomes from PubChem.
Hits are enriched below; roughly 1.9% of the tested compounds scored in any of these assays.
core dimer inh: inhibitors of HCV core protein dimerization, primary screen, biochemical, TR-FRET, high-throughput; TR-FRET GST/Flag-core106 dimerization, 1536-well; inhibition, % at 5 µM; 300,000 tested, 0.33% active; AID 1899, 2009;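 active means inhibition above the mean of all tested compounds plus 3 SD, set per screening campaign, cut at about 45% in these data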
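Assay system: tagged HCV core106 pair (GST and Flag); medium: KF-containing HEPES buffer, pH 7.45, DTT, CHAPS, BSA; also added: Eu donor and XL665 acceptor anti-tag antibodies; dosing: 5 µM single dose; timing: compound-protein-antibody incubation 4 h at 22.5 °C; signal: TR-FRET 671 and 617 nm emission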
Rce1 inh: yeast Rce1p protease inhibitors, primary screen, biochemical, fluorescence, cell-free homogeneous. CAAX prenyl protease 2 (Saccharomyces cerevisiae (strain ATCC 204508 / S288c)), Q03530. yeast membranes, quenched prenylated peptide cleavage fluorescence. calls only. 290,000 tested, 0.27% active;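 active means fall in fluorescence gain of 50% or more versus controls, with final raw signal at or below 3038400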;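 further: plate controls were neutral control wells for no effect and wells lacking membranes for full effect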
TbMetRS inhib: T. brucei MetRS inhibitors, primary screen, biochemical, luminescence. inhibition, % at 11.9 µM. AID 624268, 2012. 360,000 tested, 0.4% active. purified T. brucei MetRS, ATP depletion, Kinase-Glo luminescence. methionyl-tRNA synthetase (Trypanosoma brucei brucei);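 active means inhibition above a per-plate cutoff of the control wells' mean inhibition plus 3 SD, cut at about 5.5% in these data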;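 further: 0% = DMSO wells median and 100% = median of wells with control inhibitor compound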
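Material – parasite MetRS enzyme · Medium – HEPES-MgCl2-KCl buffer plus DTT, spermine, BSA, pyrophosphatase · Reagent – ATP, methionine and E. coli bulk tRNA substrates · Times – 15 min enzyme-compound preincubation, 2 h reaction, 10 min detection, 25 °C · Measured by – luminescence of leftover ATP · Evaluation – percent inhibition relative to median high and low control wells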
DSG3 Ab inh: inhibitors of pemphigus antibody binding to DSG3, primary screen, biochemical, bead-based, flow cytometry, scFv-GFP; binding (percent of control), % at 10 µM; 310,000 tested, 0.48% active; Desmoglein-3 (Homo sapiens), P32926; DSG3-coupled beads, scFv-anti-DSG3-GFP binding; active compounds read low; AID 588358, 2011;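 active means binding more than 3 SD below its plate's average and above zero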;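 further: hits lower antibody fragment binding to DSG3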
NadD block: inhibitors of S. aureus NadD, primary screen, biochemical, colorimetric, uHTS. Nicotinate-nucleotide adenylyltransferase NadD (Staphylococcus aureus N315). purified NadD enzyme, colorimetric absorbance read-out. inhibition, % at 20 µM. 360,000 tested, 0.78% active; in the data active means inhibition above about 26%
The depositor's hits bear a star; i = inactive; ? = inconclusive; · = not tested or not shown; + = active, no number.

SMILES | core dimer inh | Rce1 inh | TbMetRS inhib | DSG3 Ab inh | NadD block
Cc1ccc(S(=O)(=O)N2C3CCCCC3O[C@H]2CC(=O)Oc2ccccc2)cc1 (some centres not stated) | · | · | 0 | · | ·
Clc1ccc(-c2nc3cc(CN4CCCCC4)ccc3o2)cc1 | · | i | -1 | 72* | -11
COc1cccc(OCc2cc(/C=N/NC(=O)c3ccn[nH]3)ccc2OC)c1 | 48* | i | 0 | ? | 9
O=C(O)CCN1C(=O)/C(=C\c2ccc(OCc3ccccc3)c(OCc3ccccc3)c2)SC1=S | 6 | i | 0 | 97 | 31*
CCOC(=O)c1ccccc1NS(=O)(=O)c1ccccc1 | 2 | i | -1 | 97 | -6
Cc1nnc(SCc2cnc(-c3ccccc3)o2)[nH]c1=O | 1 | i | 0 | 115 | 2
O=C(O)c1ccc(N/N=C/c2cn(Cc3ccccc3F)c3ccccc23)cc1 | -2 | + | 0 | 105 | 10
COCCNC(=O)c1cnn2c(C(F)F)cc(-c3ccc(C)cc3)nc12 | 9 | i | 0 | 98 | 11
Cc1ccc(Cn2cc(C(=O)c3ccc(F)cc3)c(=O)c3cc4c(cc32)OCCO4)cc1 | 18 | i | -2 | 0.5* | 16
CC1CCN(C2=NN3C(=N)/C(=C\c4ccc(OC(=O)c5ccco5)cc4)C(=O)N=C3S2)CC1 | -1 | i | 0 | 91 | 37*
CCCN1CC=C2C(C#N)=C(N)C(C#N)(C#N)C(c3cccc(OC)c3OC)C2C1 (configuration not stated) | -3 | i | -2 | 127 | -2
O=C(Cn1c(=O)n(Cc2ccco2)c(=O)c2c3c(sc21)CCCC3)Nc1ccccc1 | 48* | i | 1 | 112 | 21
COc1cccc(OCCOc2ccc(/C=C3\C(=N)N4N=C(S(C)(=O)=O)SC4=NC3=O)cc2OC)c1 | · | i | 2 | 124 | 29
O=C1Cc2ccccc2C(=O)N1 | · | · | 22* | · | 4
CC(=O)c1cnc(N(C)C)s1 | -10 | i | 0 | 102 | -1
CCOC(=O)c1c(C)[nH]c(C(=O)CSc2nnc(CC(C)c3ccccc3)o2)c1C (configuration not stated) | 0 | i | 0 | · | -8
Cc1cc(NC(=O)CS(=O)(=O)c2cn(Cc3ccc(F)cc3)c3ccccc23)no1 | -2 | i | -2 | -23* | -1
Cn1c(=O)c2c(O)c(C=NCc3ccccc3)c(=O)n(C)c2n(C)c1=O | -1 | i | 0 | 98 | -2
CCc1ccc(OCC(=O)Nc2ccc(N3CCN(C(=O)c4ccccc4)CC3)cc2)cc1 | 16 | i | -1 | 95* | 0
CC1(C)CN(c2ccsc2C(=O)O)C1=O | 1 | i | -2 | 56* | 1
CC1Cc2cc(/C=C3/SC(=S)NC3=O)ccc2O1 (configuration not stated) | 2 | i | 0 | 98 | 1
Cc1cc(C=C2C(=O)CCCC2=O)c(C)n1-c1ccccc1 | 55* | i | -1 | 120 | 7
O=C(Cn1cnc2scc(-c3ccccc3)c2c1=O)NCc1ccco1 | 56* | i | 0 | 83 | 8
O=C1Cc2ccccc2C(c2ccc(Cl)cc2Cl)N1 (configuration not stated) | -1 | i | -1 | 100 | -5
Cc1nn(-c2ccccc2)c2c1C(c1ccc(O)c(O)c1)N1C(=N2)C(Nc2ccccc2)=Nc2ccccc21 (configuration not stated) | 39 | i | 0 | 95 | 18
CCc1ccc(CNC(=O)CCC(=O)n2ncc3cc(C)ccc32)cc1 | 7 | i | 0 | 77* | 1
Cc1[nH]nc2c1C(c1ccc(F)cc1)C1=C(CC(C)(C)CC1=O)N2 (configuration not stated) | -1 | + | 0 | 104 | -4
O=C(Nc1ccc(Nc2ccccc2)cc1)C1CC1 | -7 | i | 0 | 95 | -1
N#CCc1ccc(OCCCN2CCC(C(O)(c3ccccc3)c3ccccc3)CC2)cc1 | · | · | -2 | · | 0
